The test system of data set [1] is Anti-α-PVP/MDPV polyclonal antibody. In words: Competitive magnetic bead-based radioimmunoassay. Format: binding, rat. To be noted: MDPV-t2 tracer; for IC50: structurally related cathinones tested at 10 μM and 100 μM only. A digest of the protocol: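 Sera came from male SD rats immunized sc with 100 μg bi-specific KLH conjugate plus 150 μL SAS. The competitive magnetic-bead RIA was specific for IgG binding and used tritium-labeled drug as tracer. Full inhibition curves with unlabeled drug gave IC50; one curve used a racemic homologous tritiated tracer. Analogues were tested only at 10 and 100 μM against 5 nM MDPV-t₂, scored as inhibition of tracer binding.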

A short description of data set [2]: MDPV and α-PVP serum concentrations after sc challenge dose. In kind it is in vivo, rat. To be noted: SAS and vaccinated rats, LC-MS/MS.
The conditions of data set [3]: humans; cited from earlier work.
In data set [4] the test system is drug-specific pAb. To be noted: pAb from earlier separate α-PVP and MDPV vaccines; cited from earlier work.
The test system of data set [5] is male SD rats. In kind it is in vivo, rat. To be noted: SAS control rats; sc. In outline: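 Thirteen weeks after initial sc immunization (SAS alone or vaccine plus SAS), male SD rats (n=5–6/group) were habituated 60 min in litter-lined open-field chambers. They then got sc saline or drug at 0.3–5.6 mg/kg in ascending doses, 2–3 days apart, with each drug in a separate study. Video tracking ran 6 h; horizontal distance was summed per rat and reported as mean ± SD.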

Data set [6] is described as follows: Stability of α-PVP in extracted rat serum. Format: physicochemical. The settings on record: 4 °C.

As a reminder, the IC50 is the concentration at which inhibition is half-maximal. A low value points to greater potency in that assay.

Regarding `CNC(C)Cc1ccc2c(c1)OCO2` (racemic) [MDMA, (±)-3,4-methylenedioxymethamphetamine], the “inhibition of MDPV-t2 binding” value in data set [1] (100 μM ligand) is listed as not above 50%.

With `CCC(C(=O)c1ccc2c(c1)OCO2)N1CCCC1` (stereo not drawn) [3,4-Methylenedioxy-α-pyrrolidinobutiophenone], the “inhibition of MDPV-t2 binding” value in data set [1] (100 μM ligand) came out at 50%. The same compound showed an IC50 in data set [1] of 100 µM.

`CC(C(=O)c1ccc2c(c1)OCO2)N1CCCC1` (stereo not drawn) [3,4-Methylenedioxy-α-pyrrolidinopropiophenone]: the IC50 in data set [1] is more than 100 µM.

With `C[C@H](N)C(=O)c1ccccc1` [(S)-Cathinone], the 50% inhibitory concentration (IC50) in data set [1] was more than 100 µM.

Take `CCCC(C(=O)c1ccc2c(c1)OCO2)N1CCCC1` (stereo not shown) [MDPV, 3,4-Methylenedioxypyrovalerone]: in data set [2], the “serum concentration 24 h after drug administration” value is “below the lower limit of quantitation”. In data set [3], the “blood concentrations associated with recreational use” value was 10 to 50 ng/mL; the “blood concentrations at intoxication and overdose” value is 50 to 300 ng/mL. In addition, the pAb affinities constants result in data set [4] is given as “micromolar range”.

`CNC(C)C(=O)c1ccc(C)cc1` (stereo not shown) [Mephedrone] gave an IC50 in data set [1] of more than 100 µM.

In the case of `CNC(C)C(=O)c1ccc2c(c1)OCO2` (stereo not shown) [Methylone], the IC50 in data set [1] was more than 100 µM.

The compound `CCCC(NC)C(=O)c1ccccc1` (stereo not shown) [Pentedrone] had an IC50 in data set [1] of more than 100 µM.

In data set [1], `CCCC(NC)C(=O)c1ccc2c(c1)OCO2` (stereo not shown) [Pentylone] came in with a 50% inhibitory concentration (IC50) of more than 100 µM.

Regarding `CCCC(C(=O)c1ccc(C)cc1)N1CCCC1` (stereo not shown) [Pyrovalerone], in data set [1] (10 μM ligand), the “inhibition of MDPV-t2 binding” value is on record as 68%.

As for `COC(=O)[C@H]1[C@@H](OC(=O)c2ccccc2)C[C@@H]2CC[C@H]1N2C` [cocaine], the “inhibition of MDPV-t2 binding” value in data set [1] (100 μM ligand) is not above 50%.

With `NCCc1ccc(O)c(O)c1` [dopamine], the “inhibition of MDPV-t2 binding” value in data set [1] (100 μM ligand) is not above 50%.

As to `CNC[C@H](O)c1ccc(O)c(O)c1` [epinephrine], the “inhibition of MDPV-t2 binding” value in data set [1] (100 μM ligand) is not above 50%.

On to `CN[C@@H](C)Cc1ccccc1` [methamphetamine], for which, in data set [1] (100 μM ligand), the “inhibition of MDPV-t2 binding” value is not above 50%.

Turning to `NC[C@H](O)c1ccc(O)c(O)c1` [norepinephrine], the “inhibition of MDPV-t2 binding” value in data set [1] (100 μM ligand) is recorded as not above 50%.

Regarding `c1ccc(C2(N3CCCCC3)CCCCC2)cc1` [phencyclidine], the “inhibition of MDPV-t2 binding” value in data set [1] (100 μM ligand) is reported as not above 50%.

For `CN[C@@H](C)[C@@H](O)c1ccccc1` [pseudoephedrine], the “inhibition of MDPV-t2 binding” value in data set [1] (100 μM ligand) is recorded as not above 50%.

As for `NCCc1c[nH]c2ccc(O)cc12` [serotonin], the “inhibition of MDPV-t2 binding” value in data set [1] (100 μM ligand) was not above 50%.

In the case of `NCCc1ccc(O)cc1` [tyramine], the “inhibition of MDPV-t2 binding” value in data set [1] (100 μM ligand) is reported as not above 50%.

Take `CCCC(C(=O)c1ccccc1)N1CCCC1` (stereo not drawn) [α-PVP, α-pyrrolidinovalerophenone]: in data set [2], the “serum concentration 24 h after drug administration” value is given as “below the lower limit of quantitation”. In addition, the “dose of peak effect on horizontal movement” value in data set [5] stood at 1.0 mg/kg. Besides, the pAb affinities constants entry in data set [4] is reported as “micromolar range”. In addition, the “stability in extracted serum” value in data set [6] is “at least 59 h”.

In data set [1], (S)-Methcathinone came in with an IC50 of more than 100 µM.

The record behind these values is article PMC6938543 (Vaccine, 2019).
